This note sets out measurements from ChEMBL document CHEMBL3407460, “Synthesis of novel thiazole-based 8,9-dihydro-7H-pyrimido[4,5-b][1,4]diazepines as potential antitumor and antifungal agents” (2015).

Holding throughout (format): functional
A short description of test [1]: Antitumor activity against human MOLT4 cells after 48 hrs by Sulforhodamine B assay. As to conditions: MOLT-4, 48 h. The essentials: (§1)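 NCI 60-cell-line screen. Secondary five-dose test at 100, 10, 1.0, 0.1 and 0.01 µM with continuous drug exposure for 48 h. Cell growth was estimated by sulforhodamine B protein staining. […] LC50 was also reported.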
A short description of test [2]: Antitumor activity against human RPMI8226 cells after 48 hrs by Sulforhodamine B assay. As to conditions: RPMI-8226, 48 h. The essentials: as §1
Test [3] is described as follows: Antitumor activity against human LOXIMVI cells after 48 hrs by Sulforhodamine B assay. As to conditions: LOX IMVI; for CC50: read-out: LC50 (the source's name). The essentials:
as §1

Another test concerns SK-MEL-2. Put plainly: Antitumor activity against human SK-MEL-2 cells after 48 hrs by Sulforhodamine B assay. As to conditions: SK-MEL-2, 48 h. In outline:
as §1
On the technique in general: The SRB assay estimates cell density from bound dye.

The next test concerns SK-MEL-28. Briefly: Antitumor activity against human SK-MEL-28 cells after 48 hrs by Sulforhodamine B assay. Conditions: SK-MEL-28, 48 h. The essentials:
as §1

Test [4] is described as follows: Antitumor activity against human UACC62 cells after 48 hrs by Sulforhodamine B assay. Conditions: UACC-62, 48 h. In outline: as §1
For the next test, the system named is IGROV-1. Put plainly: Antitumor activity against human IGROV1 cells after 48 hrs by Sulforhodamine B assay. As to conditions: IGROV-1, 48 h; for CC50: read-out: LC50 (the source's name). The essentials:
as §1

The next test relates to DU-145. Briefly: Antitumor activity against human DU145 cells after 48 hrs by Sulforhodamine B assay. Conditions: DU-145, 48 h; for CC50: read-out: LC50 (the source's name). In outline:
as §1

Some results are limits rather than exact numbers.

As for `Nc1ncnc2c1N=C(c1ccc3c(c1)OCO3)CC(c1sc(Cl)nc1Cl)N2` (configuration not stated), the 50% growth inhibitory concentration (GI50) – broadly, the concentration that inhibits growth by half – amounted to 5.91 µM in test [1]; 4.66 µM in test [2]; 7.02 µM in test [3]; 5.19 µM in the test on SK-MEL-2; 7.63 µM in the test on SK-MEL-28; 2.17 µM in test [4]. In addition, the concentration for 50% growth inhibition (GI50) amounted to 10.4 µM in the test on IGROV-1 and 8.45 µM in the test with DU-145. The LC50 (in general, the concentration lethal to half of the exposed cells or organisms) in test [1] is above 100 µM; in the test with SK-MEL-2, 48.6 µM; in the test with SK-MEL-28, 91.6 µM; in test [4], 63.9 µM. In test [2], this molecule had an LC50 (concentration causing 50% net cell kill) above 100 µM. The figures for the CC50 (in test [3]; in the test on IGROV-1; with DU-145) were 75.6 µM, above 100 µM and above 100 µM, respectively.
In the case of `Cc1ccc(C2=Nc3c(N)ncnc3NC(c3sc(Cl)nc3Cl)C2)cc1` (configuration not stated), the concentration for 50% growth inhibition (GI50) was 4.06 µM in test [1]; 4.99 µM in test [2]; 5.39 µM in test [3]; 2.98 µM in the test with SK-MEL-2; 4.26 µM with SK-MEL-28; 3.05 µM in test [4]. Besides, the GI50 in the test on IGROV-1 was 7.08 µM; with DU-145, 11.2 µM. For the same molecule, the LC50 in test [1] was above 100 µM; in the test with SK-MEL-2, 35.6 µM; with SK-MEL-28, 42.8 µM; in test [4] it was 37.2 µM. For the same molecule, the LC50 (concentration causing 50% net cell kill) in test [2] was above 100 µM. The CC50 in test [3] worked out at 43.2 µM; in the test with IGROV-1, 63.2 µM; in the test on DU-145 it was 52.4 µM.
